Source: ChEMBL document CHEMBL4118256, “Second Generation of Mannich Base-Type Derivatives with in Vivo Activity against Trypanosoma cruzi” (J Med Chem, 2018)
Calls of active or inactive are those of the source. The calls are words filed in the database; no cut-off is given here.

Columns and labels:
[1] = tested on: Mus musculus; test: (§1) Hepatotoxicity in Balb/c mouse infected with Trypanosoma cruzi MHOM/Pe/2011/Arequipa DTU 5 trypamastigotes assessed as decrease in ratio of serum ALT to GPT level at […], po once daily for 5 consecutive days starting from day 75 post infection measured on day 127 post infection by biochemical analysis relative to control; type: toxicity, organism-based; design: scale not given: the % may be the effect or the level left; conditions: in vivo
[2] = tested on: Mus musculus; test: as §1, with “AST” for “ALT”, “GOT” for “GPT”; type: toxicity, organism-based; design: scale not given: the % may be the effect or the level left; conditions: in vivo
[3] = tested on: Trypanosoma cruzi; test: (§2) Antitrypanosomal activity against Trypanosoma cruzi MHOM/Pe/2011/Arequipa DTU 5 trypamastigotes infected in Balb/c mouse assessed as reduction in parasitaemia reactivation at 100 mg/kg, po pretreated once daily for 5 consecutive days starting from day 75 post infection followed by cyclophosphamide-induced immunosuppression on day 100 post infection every 4 days for a maximum of 3 doses measured up to 1 week post immunosuppression by Neubauer chamber method; type: functional, organism-based
[4] = tested on: Mus musculus; test: as §1, with “AST” for “ALT”, “GOT” for “GPT”, “10” for “75”, “16” for “127”; type: toxicity, organism-based; design: scale not given: the % may be the effect or the level left; conditions: in vivo
[5] = tested on: Mus musculus; test: as §1, with “Cardiotoxicity” for “Hepatotoxicity”, “change” for “decrease”, “in” for “in ratio of”, “LDH” for “ALT to GPT”, “10” for “75”, “16” for “127”; type: toxicity, organism-based; conditions: in vivo
[6] = tested on: Mus musculus; test: as §1, with “Cardiotoxicity” for “Hepatotoxicity”, “change” for “decrease”, “creatine kinase in muscle” for “serum ALT”, “brain” for “GPT level”, “10” for “75”, “16” for “127”; type: toxicity, organism-based; conditions: in vivo
[7] = tested on: Mus musculus; test: as §1, with “Nephrotoxicity” for “Hepatotoxicity”, “change” for “decrease”, “uric acid level in” for “ratio of”, “serum” for “serum ALT to GPT level”; type: toxicity, organism-based; conditions: in vivo
[8] = tested on: Mus musculus; test: as §1, with “Nephrotoxicity” for “Hepatotoxicity”, “increase” for “decrease”, “urea level in” for “ratio of”, “serum” for “serum ALT to GPT level”, “10” for “75”, “16” for “127”; type: toxicity, organism-based; conditions: in vivo
[9] = tested on: Mus musculus; test: as §1, with “AST” for “ALT”, “GOT” for “GPT”, “10” for “75”; type: toxicity, organism-based; design: scale not given: the % may be the effect or the level left; conditions: in vivo
[10] = tested on: Mus musculus; test: as §1, with “AST” for “ALT”, “GOT” for “GPT”, “81” for “127”; type: toxicity, organism-based; design: scale not given: the % may be the effect or the level left; conditions: in vivo
[11] = tested on: Mus musculus; test: as §1, with “10” for “75”, “16” for “127”; type: toxicity, organism-based; design: scale not given: the % may be the effect or the level left; conditions: in vivo
[12] = tested on: Mus musculus; test: as §1, with “81” for “127”; type: toxicity, organism-based; design: scale not given: the % may be the effect or the level left; conditions: in vivo
[13] = tested on: Mus musculus; test: as §1, with “Nephrotoxicity” for “Hepatotoxicity”, “increase” for “decrease”, “uric acid level in” for “ratio of”, “serum” for “serum ALT to GPT level”, “10” for “75”, “16” for “127”; type: toxicity, organism-based; conditions: in vivo
[14] = tested on: Mus musculus; test: as §1, with “total bilirubin” for “ratio of serum ALT to GPT”, “10” for “75”, “16” for “127”; type: toxicity, organism-based; design: scale not given: the % may be the effect or the level left; conditions: in vivo
[15] = tested on: Mus musculus; test: as §1, with “alkaline phosphatase” for “ratio of serum ALT to GPT”, “10” for “75”, “16” for “127”; type: toxicity, organism-based; design: scale not given: the % may be the effect or the level left; conditions: in vivo
[16] = tested on: Mus musculus; test: as §1, with “total bilirubin” for “ratio of serum ALT to GPT”, “81” for “127”; type: toxicity, organism-based; design: scale not given: the % may be the effect or the level left; conditions: in vivo
[17] = tested on: Mus musculus; test: as §1, with “Nephrotoxicity” for “Hepatotoxicity”, “urea level in” for “ratio of”, “serum” for “serum ALT to GPT level”, “81” for “127”; type: toxicity, organism-based; design: scale not given: the % may be the effect or the level left; conditions: in vivo
[18] = tested on: Trypanosoma cruzi; test: Antitrypanosomal activity against Trypanosoma cruzi MHOM/Pe/2011/Arequipa DTU 5 epimastigotes assessed as effect on parasite glycolytic pathway by measuring D-lactate excretion at IC25 after 72 hrs by 1H NMR method; type: functional, organism-based
Procedure, shortened: (§3)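 Arequipa epimastigotes exposed at IC25 for 72 h alongside an untreated control. Excreted catabolites were analysed by 1H NMR, and each peak is reported as % variation versus the control. Three separate determinations.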

[19] = tested on: Mus musculus; test: as §1, with “Nephrotoxicity” for “Hepatotoxicity”, “urea level in” for “ratio of”, “serum” for “serum ALT to GPT level”, “10” for “75”, “16” for “127”; type: toxicity, organism-based; design: scale not given: the % may be the effect or the level left; conditions: in vivo
[20] = tested on: Trypanosoma cruzi; test: Antitrypanosomal activity against Trypanosoma cruzi MHOM/Pe/2011/Arequipa DTU 5 epimastigotes assessed as effect on parasite glycolytic pathway by measuring increase in succinate excretion at IC25 after 72 hrs by 1H NMR method relative to control; type: functional; procedure, shortened: as §3
[21] = tested on: Trypanosoma cruzi; test: Antitrypanosomal activity against Trypanosoma cruzi MHOM/Pe/2011/Arequipa DTU 5 epimastigotes assessed as effect on parasite glycolytic pathway by measuring L-alanine excretion at IC25 after 72 hrs by 1H NMR method; type: functional, organism-based; procedure, shortened: as §3
[22] = tested on: Mus musculus; test: as §1, with “Nephrotoxicity” for “Hepatotoxicity”, “uric acid level in” for “ratio of”, “serum” for “serum ALT to GPT level”, “81” for “127”; type: toxicity, organism-based; design: scale not given: the % may be the effect or the level left; conditions: in vivo
[23] = tested on: Mus musculus; test: as §1, with “Nephrotoxicity” for “Hepatotoxicity”, “change” for “decrease”, “uric acid level in” for “ratio of”, “serum” for “serum ALT to GPT level”, “10” for “75”; type: toxicity, organism-based; conditions: in vivo
[24] = tested on: Trypanosoma cruzi; test: as §2, with “as” for “as reduction in”; type: functional
[25] = tested on: Mus musculus; test: as §1, with “Nephrotoxicity” for “Hepatotoxicity”, “change” for “decrease”, “urea level in” for “ratio of”, “serum” for “serum ALT to GPT level”, “10” for “75”; type: toxicity, organism-based; conditions: in vivo
[26] = tested on: Mus musculus; test: as §1, with “Nephrotoxicity” for “Hepatotoxicity”, “uric acid level in” for “ratio of”, “serum” for “serum ALT to GPT level”, “10” for “75”, “16” for “127”; type: toxicity, organism-based; design: scale not given: the % may be the effect or the level left; conditions: in vivo
[27] = tested on: Trypanosoma cruzi; test: Antitrypanosomal activity against Trypanosoma cruzi MHOM/Pe/2011/Arequipa DTU 5 epimastigotes assessed as effect on parasite glycolytic pathway by measuring ethanol excretion at IC25 after 72 hrs by 1H NMR method; type: functional, organism-based; procedure, shortened: as §3
[28] = tested on: Trypanosoma cruzi; test: Antitrypanosomal activity against Trypanosoma cruzi MHOM/Pe/2011/Arequipa DTU 5 epimastigotes assessed as effect on parasite glycolytic pathway by measuring acetate excretion at IC25 after 72 hrs by 1H NMR method; type: functional, organism-based; procedure, shortened: as §3
[29] = tested on: Mus musculus; test: Cardiotoxicity in Balb/c mouse infected with Trypanosoma cruzi MHOM/Pe/2011/Arequipa DTU 5 trypamastigotes assessed as change in serum LDH level at 20 mg/kg, po once daily for 5 consecutive days starting from day 10 post infection measured on day 16 post infection by biochemical analysis relative to control; type: toxicity, organism-based; conditions: in vivo
Procedure, shortened: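 Serum clinical chemistry in Arequipa-infected female BALB/c mice. Oral 20 mg·kg-1 per day for 5 days, started day 10 or day 75 pi. Samples taken at day 16 pi or day 81 pi, and on necropsy day. Markers: CK-MB and LDH (U/L), AST, ALT and alkaline phosphatase (U/L), total bilirubin. Results scored relative to infected untreated controls; uninfected reference n = 15.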

[30] = tested on: Mus musculus; test: as §1, with “increase” for “decrease”, “10” for “75”, “16” for “127”; type: toxicity, organism-based; conditions: in vivo

| SMILES | Activity [1] | Activity [2] | Activity [3] | Activity [4] | Activity [5] [%] | Activity [6] [%] | Activity [7] [%] | Activity [9] | Activity [10] | Activity [11] | Activity [12] | Activity [14] | Activity [15] | Activity [16] | Activity [17] | Activity [18] | Activity [19] | Activity [20] [%] | Activity [21] | Activity [22] | other results |
| --- | --- | --- | --- | --- | --- | --- | --- | --- | --- | --- | --- | --- | --- | --- | --- | --- | --- | --- | --- | --- | --- |
| COc1ccc(C(=O)CCN2CCN(c3ccc(F)cc3)CC2)cc1 | <= 10% | <= 20% | Active | <= 30% | < 10 | < 10 | < 10 | <= 10% | <= 10% | <= 30% | <= 30% | <= 10% | <= 20% | <= 10% | – | – | – | – | – | – | Activity [8]: <= 30%; Activity [13]: <= 20% |
| COc1ccc(C(=O)CCN2CCN(c3ccc(Cl)cc3)CC2)cc1 | <= 10% | <= 20% | – | <= 20% | – | – | < 10 | <= 10% | <= 20% | <= 20% | <= 30% | <= 10% | <= 10% | <= 20% | <= 30% | inactive | <= 30% | 200 | inactive | <= 30% | Activity [23]: < 10%; Activity [24]: 20%; Activity [25]: < 10%; Activity [26]: <= 30%; Activity [27]: inactive; Activity [28]: inactive |
| O=C(Cn1ccnc1[N+](=O)[O-])NCc1ccccc1 [BENZNIDAZOLE] | – | – | – | – | – | – | – | – | – | – | – | – | – | – | – | – | – | – | – | – | Activity [29]: < 10% |
| COc1ccc(C(=O)CCN2CCN(c3ccc([N+](=O)[O-])cc3)CC2)cc1 | – | – | Active | – | < 10 | < 10 | – | – | – | – | – | – | – | – | <= 10% | inactive | <= 20% | >20 | inactive | <= 30% | Activity [23]: < 10%; Activity [25]: < 10%; Activity [26]: <= 20%; Activity [27]: inactive; Activity [28]: inactive; Activity [30]: > 40% |
